CSC inhib: blocks cancer stem cells. 1.1% of 300,000 active. inhibition, % at 7.5 µM. cancer stem cell-like cells viability, luminescence. AID 2717; in the data active = inhibition above about 75%; tested in HMLE shEcad cells
Mdm2 MdmX PPI: inhibitors of human Mdm2/MdmX interaction; O15151+Q00987; SaOS-2 split-luciferase Mdm2/MdmX complementation, luminescence; inhibition, % at 8 µM; 3% of 330,000 active; AID 485346;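 active = inhibition of at least 50% at 8 µM in the primary screen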
SKKanGAS inh: SKKanGAS growth inhibition. S. pyogenes SKKanGAS, kanamycin growth, BacTiter-Glo, 6 h. inhibition, % at 7.5 µM. 1.3% of 300,000 active. AID 1662;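 active = mean replicate score, as percent of positive control median, at least 50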;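 note: strain carries kanamycin resistance gene driven by streptokinase promoter and grows in 40 µg/ml kanamycin; loss of luminescence reflects streptokinase promoter inhibition or plain growth inhibition; 0% = median of DMSO wells and 100% = positive control at its reference dose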
T cruzi repl: blocks replication of Trypanosoma cruzi. T. cruzi beta-gal in NIH3T3, luminescence, 90 h. inhibition, % (concentration not given with the values). 1.4% of 300,000 active;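 active = mean inhibition across valid replicates above about 55%, limit read from the data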;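 note: signal also drops with host cell toxicity which is not excluded here; 0% = plate median of DMSO wells and 100% = zero luminescence signal; higher percent means less beta-gal luminescence so fewer parasites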
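Assay system: NIH/3T3 host cells with β-galactosidase reporter T. cruzi; input: 5,000 host fibroblasts per well; compound: single 50 nL compound addition per well in DMSO; timing: ≥90 h infection period, 3 h prior cell attachment; measured by: GalScreen β-gal luminescence, detergent lysis, 60 min; evaluation: percent inhibition of parasite-derived β-gal signal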
Beta apoptosis: blocks beta cell apoptosis; INS-1E cytokine-induced death, ATP luminescence, 48 h; percent of positive-control rescue, neutral wells zero; protection from apoptosis, % (no concentration beside the values); 0.8% of 300,000 active; AID 435005;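 active = Every replicate reaches about 75%, or at least half do and their mean reaches it too, limit read from the data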;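 note: 0% = cytokine-treated negative control wells and 100% = positive control rescue; higher means more ATP so stronger rescue from cytokine killing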
Calb FLC: affects C. albicans growth with fluconazole. AID 1979. C. albicans CaCi-2 (fluconazole-resistant clinical isolate) + fluconazole, Alamar Blue growth, 48 h. growth inhibition, % (test concentration not listed). 0.57% of 300,000 active;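 active = growth inhibition above about 58% in most replicates, limit read from the data, passing the limit was not always enough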;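 note: all wells also contain fluconazole at 8 µg/ml as a sub-toxic cotreatment; 0% = median of DMSO wells and 100% = median of geldanamycin control wells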
Mdm2-MdmX conf: human Mdm2/MdmX binding inhibition, confirmed. shares compounds with Mdm2 MdmX PPI. luminescent assay. inhibition, % at 8 µM. 55% of 10,000 active. AID 489028; in the data active = inhibition above about 40%
Full FLuc ctr: full-length luciferase inhibition in Mdm2/MdmX counter-screen | shares compounds with Mdm2 MdmX PPI | 77% of 6,200 active | SaOS-2 full-length luciferase counterscreen, luminescence | inhibition, % at 8 µM;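 active = mean inhibition at 8 µM reaching about 37%, which flags the compound as non-specific, limit read from the data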;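 note: p53-null SaOS-2 cells with luciferase driven by a doxycycline-inducible promoter; compound on cells about two nights before reading with doxycycline added after day one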
* hit, by the source's call; u = inconclusive; x = no result given. Rows were chosen to be rich in hits. Some 5.7% of all compounds tested hit in one or more screens of this group.

SMILES	CSC inhib	Mdm2 MdmX PPI	SKKanGAS inh	T cruzi repl	Beta apoptosis	Calb FLC	Mdm2-MdmX conf	Full FLuc ctr
O=C(N/N=C/c1c[nH]c2ccccc12)c1cc(-c2cccc3ccccc23)n[nH]1	65	58*	22	-2	16	27	2	x
Cc1noc(C)c1COc1ccc(C(=O)NCC(c2c(F)cccc2Cl)N(C)C)cc1 (stereo not drawn)	x	24	x	x	x	x	x	x
Cc1occc1C(=O)N1CCN(S(=O)(=O)c2ccccc2)CC1	7	8	0	-7	-1	-10	x	x
CC(C)Cc1nc2oc3c(Cl)ncnc3c2c2c1CCCC2	76*	68*	-11	-3	3	-11	9	x
Cn1cc(/C=N/NC(=O)c2cccc([N+](=O)[O-])c2)c2ccccc21	-11	61*	-1	7	3	3	-8	x
O=[N+]([O-])c1ccc(S(=O)(=O)N2CCN(C3CCN(Cc4ccccc4)CC3)CC2)cc1	40	-9	-2	u	0	6	x	x
COc1cc(OC)c(C(=O)OCC(=O)Nc2nnc(-c3ccccc3)o2)cc1OC	x	-2	x	x	-2	x	x	x
CC(=O)c1ccc(N2CCN(S(=O)(=O)c3cc4c(cc3C)NC(=O)CO4)CC2)cc1	x	36	-17	13	x	-1	x	x
CC(=O)c1cccc(CN2CCCC(C(=O)c3ccc4c(c3)OCO4)C2)c1 (stereo not drawn)	1	-7	7	43	4	11	x	x
O=C(Nc1cccc(Cl)c1)C1=Cc2cc(Cl)ccc2OC1	6	23	32	0	-2	-10	x	x
Oc1c(C(c2ccccn2)N2CCCCC2)cc(Cl)c2cccnc12 (stereo not drawn)	70	65*	54*	20	26	9	46*	43*
C=CC(=O)Nc1cccc(Oc2cc(Cl)nc3[nH]ccc23)c1	x	80*	x	x	-6	x	72*	42*
CCn1c(C)nc2cc(C(=O)NNC(=O)CN(C)S(=O)(=O)c3ccc(NC(C)=O)cc3)ccc21	-16	7	x	x	-7	x	x	x
O=C(CCn1c(=O)oc2ccccc21)Nc1cccc(Br)c1	-3	23	-4	10	-4	0	x	x
COc1ccc(CNC(=O)C(C)OC(=O)CO/N=C(\C)c2ccc3c(c2)OCO3)cc1 (stereo not drawn)	-2	3	-23	-9	-4	-7	x	x
CN1CCN(C(c2ccc(Cl)cc2)c2cc(Cl)c3cccnc3c2O)CC1 (stereo not drawn)	-16	73*	101*	44	68	-6	72*	38*
CCCCn1c(=N)n(CC(O)COc2ccccc2)c2ccccc21 (stereo not drawn)	4	49	1	-6	x	4	x	x
O=C(/C=C/c1cccc(C(F)(F)F)c1)Nc1cccc(C(F)(F)F)c1	33	91*	88*	42	-6	-2	31	57*
O=[N+]([O-])c1nn(-c2ccc(Cl)cc2)n(O)c1=NCc1ccccc1Cl	2	-19	5	-14	4	-8	x	x
CCCN(CCC)CCCNC(=O)c1cn(CC)c2ccc(S(=O)(=O)N3CCc4ccccc4C3)cc2c1=O	1	75*	-1	28	4	-5	36	63*
Cc1ccc(N(C(=O)c2csnn2)C(C(=O)NC2CCCCC2)c2ccncc2)cc1 (stereo not drawn)	-2	6	15	6	-5	-3	x	x
COc1cc(/C=C(/C#N)C(=O)NCCc2c[nH]c3ccccc23)ccc1OCc1ccccc1F	47	63*	-5	16	37	3	7	x
CCc1nc(N2CCN(C(=O)c3ccco3)CC2)c2c3c(sc2n1)CCCC3	x	29	2	12	-13	5	x	x
C#CC[N+](C)(C)CCCCCCCCC	42	51*	3	5	0	-6	49*	74*
Cc1ccnc(NC(=O)CCCc2c[nH]c3ccccc23)c1	-15	68*	-4	-1	x	4	36	x
